ChEMBL document CHEMBL3877264, “Quinolidene-rhodanine conjugates: Facile synthesis and biological evaluation” (Eur J Med Chem, 2017)
Values after ≈ are worked out from the molar mass of the structure shown.

Key:
Format in all cases: functional
[1] = tested on: Mycobacterium tuberculosis; experiment: Growth inhibition of Mycobacterium bovis BCG ATCC 35743 at dormant stage at 10 ug/ml measured after 12 days by nitrate reductase dye based two fold dilution method relative to control; settings: BCG str. ATCC 35743, 288 h, read-out: GI
In short: (§1)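 M. bovis BCG was grown in Dubos medium and assayed in Mycobacterium pheli minimal medium (pH 6.6), with compounds from DMSO stocks. Incubation lasted 8 days for active and 12 days for dormant cultures. Viability was read by nitrate reductase at 540 nm against cell-free blanks, with vehicle set as 100% growth. Primary screen was at 30, 10 and 3 µg/ml, in triplicate, mean ± SD. MIC was taken from dose-response curves.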

[2] = tested on: Pseudomonas fluorescens; experiment: Growth inhibition of Pseudomonas fluorescens NCIM 2036 at 3 ug/ml measured after 8 hrs relative to control; settings: NCIM 2036, 8 h, read-out: GI
In short: (§2)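 Bacteria grown in LB at 37 °C and 180 rpm to OD 1. Compounds added to wells, then 0.1% inoculum of 1 OD culture (620 nm). Growth read as OD at 620 nm after 8 h for gram-negative and after 12 h for gram-positive strains.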

[3] = tested on: Staphylococcus aureus; experiment: Growth inhibition of Staphylococcus aureus NCIM 2010 at 30 ug/ml measured after 12 hrs relative to control; settings: NCIM 2010, 12 h, read-out: GI; in short: as §2
[4] = tested on: Mycobacterium tuberculosis; experiment: Growth inhibition of Mycobacterium bovis BCG ATCC 35743 at dormant stage at 3 ug/ml measured after 12 days by nitrate reductase dye based two fold dilution method relative to control; settings: BCG str. ATCC 35743, 288 h, read-out: GI; in short: as §1
[5] = tested on: Staphylococcus aureus; experiment: Antibacterial activity against of Staphylococcus aureus NCIM 2010 measured after 12 hrs; settings: NCIM 2010, 12 h; in short: as §2
[6] = tested on: Mycobacterium tuberculosis; experiment: Growth inhibition of Mycobacterium tuberculosis H37Ra ATCC 25177 at dormant stage measured after 12 days by XTT dye based two fold dilution method; settings: H37Ra ATCC 25177, 288 h
In short: (§3)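 MTB H37Ra was grown in Dubos medium, then exposed in Mycobacterium pheli minimal medium (pH 6.6) to compounds dissolved in DMSO. The assay ended on day 8 (active) or day 12 (dormant). Viable cells were measured by XTT reduction menadione assay at 470 nm, blank-corrected, relative to vehicle control. Triplicates were expressed as mean ± SD. MIC came from dose-response curves.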

[7] = tested on: Staphylococcus aureus; experiment: Growth inhibition of Staphylococcus aureus NCIM 2010 at 10 ug/ml measured after 12 hrs relative to control; settings: NCIM 2010, 12 h, read-out: GI; in short: as §2
[8] = Antifungal activity against Fusarium oxysporum NCIM 1332 by standard agar method
In short: (§4)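 MICs determined by standard agar method; DMSO as solvent control.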

[9] = tested on: Aspergillus flavus; experiment: Antifungal activity against Aspergillus flavus NCIM 539 by standard agar method; in short: as §4
[10] = tested on: Mycobacterium tuberculosis; experiment: Growth inhibition of Mycobacterium bovis BCG ATCC 35743 at active stage measured after 8 days by nitrate reductase dye based two fold dilution method; settings: BCG str. ATCC 35743, 192 h; in short: as §1
[11] = tested on: Bacillus subtilis; experiment: Growth inhibition of Bacillus subtilis NCIM 2079 at 10 ug/ml measured after 12 hrs relative to control; settings: NCIM 2079, 12 h, read-out: GI; in short: as §2
[12] = tested on: Pseudomonas fluorescens; experiment: Antibacterial activity against Pseudomonas fluorescens NCIM 2036 measured after 8 hrs; settings: NCIM 2036, 8 h; in short: as §2
[13] = tested on: Bacillus subtilis; experiment: Growth inhibition of Bacillus subtilis NCIM 2079 at 3 ug/ml measured after 12 hrs relative to control; settings: NCIM 2079, 12 h, read-out: GI; in short: as §2
[14] = tested on: Staphylococcus aureus; experiment: Growth inhibition of Staphylococcus aureus NCIM 2010 at 3 ug/ml measured after 12 hrs relative to control; settings: NCIM 2010, 12 h, read-out: GI; in short: as §2
[15] = tested on: Aspergillus niger; experiment: Antifungal activity against Aspergillus niger NCIM 1196 by standard agar method; in short: as §4
[16] = tested on: Escherichia coli; experiment: Growth inhibition of Escherichia coli NCIM 2688 at 10 ug/ml measured after 8 hrs relative to control; settings: NCIM 2688, 8 h, read-out: GI; in short: as §2
[17] = tested on: Candida albicans; experiment: Antifungal activity against Candida albicans NCIM 3471 by standard agar method; in short: as §4
[18] = tested on: Bacillus subtilis; experiment: Antibacterial activity against Bacillus subtilis NCIM 2079 measured after 12 hrs; settings: NCIM 2079, 12 h; in short: as §2
[19] = tested on: Escherichia coli; experiment: Antibacterial activity against Escherichia coli NCIM 2688 measured after 8 hrs; settings: NCIM 2688, 8 h; in short: as §2
[20] = tested on: Mycobacterium tuberculosis; experiment: Growth inhibition of Mycobacterium bovis BCG ATCC 35743 at dormant stage measured after 12 days by nitrate reductase dye based two fold dilution method; settings: BCG str. ATCC 35743, 288 h; in short: as §1
[21] = Antifungal activity against Cryptococcus neoformans NCIM 576 by standard agar method; in short: as §4
[22] = tested on: Pseudomonas fluorescens; experiment: Growth inhibition of Pseudomonas fluorescens NCIM 2036 at 10 ug/ml measured after 8 hrs relative to control; settings: NCIM 2036, 8 h, read-out: GI; in short: as §2
[23] = tested on: Mycobacterium tuberculosis; experiment: Growth inhibition of Mycobacterium tuberculosis H37Ra ATCC 25177 at active stage measured after 8 days by XTT dye based two fold dilution method; settings: H37Ra ATCC 25177, 192 h; in short: as §3
[24] = tested on: Bacillus subtilis; experiment: Growth inhibition of Bacillus subtilis NCIM 2079 at 30 ug/ml measured after 12 hrs relative to control; settings: NCIM 2079, 12 h, read-out: GI; in short: as §2
[25] = tested on: Escherichia coli; experiment: Growth inhibition of Escherichia coli NCIM 2688 at 30 ug/ml measured after 8 hrs relative to control; settings: NCIM 2688, 8 h, read-out: GI; in short: as §2
[26] = tested on: Escherichia coli; experiment: Growth inhibition of Escherichia coli NCIM 2688 at 3 ug/ml measured after 8 hrs relative to control; settings: NCIM 2688, 8 h, read-out: GI; in short: as §2
[27] = tested on: Mycobacterium tuberculosis; experiment: Growth inhibition of Mycobacterium bovis BCG ATCC 35743 at dormant stage at 30 ug/ml measured after 12 days by nitrate reductase dye based two fold dilution method relative to control; settings: BCG str. ATCC 35743, 288 h, read-out: GI; in short: as §1
[28] = tested on: Pseudomonas fluorescens; experiment: Growth inhibition of Pseudomonas fluorescens NCIM 2036 at 30 ug/ml measured after 8 hrs relative to control; settings: NCIM 2036, 8 h, read-out: GI; in short: as §2

Structure (SMILES)	inhibition of growth at 10 µg/mL [1] [%]	inhibition of growth at 3 µg/mL [2] [%]	inhibition of growth at 30 µg/mL [3] [%]	inhibition of growth at 3 µg/mL [4] [%]	MIC [5] [µg/mL]	IC50 [6] [µg/mL]	IC90 [6] [µg/mL]	inhibition of growth at 10 µg/mL [7] [%]	MIC [8] [µg/mL]	MIC [9] [µg/mL]	IC50 [10] [µg/mL]	IC90 [10] [µg/mL]	inhibition of growth at 10 µg/mL [11] [%]	MIC [12] [µg/mL]	inhibition of growth at 3 µg/mL [13] [%]	inhibition of growth at 3 µg/mL [14] [%]	MIC [15] [µg/mL]	inhibition of growth at 10 µg/mL [16] [%]	MIC [17] [µg/mL]	MIC [18] [µg/mL]	further results
COc1ccc2cc(/C=C3\SC(=S)N(CC(=O)O)C3=O)c(Cl)nc2c1	33	4.92	-17.7	-1.36	> 30	> 30	> 30	-11.3	75 (≈ 190 µM)	125 (≈ 317 µM)	> 30	> 30	-0.0845	> 30	2.79	-13.7	150 (≈ 380 µM)	7.54	50 (≈ 127 µM)	> 30	MIC [19]: > 30 µg/mL; IC50 [20]: > 30 µg/mL; IC90 [20]: > 30 µg/mL; MIC [21]: 100 µg/mL (≈ 253 µM); inhibition of growth at 10 µg/mL [22]: -54.3%; IC50 [23]: > 30 µg/mL; IC90 [23]: > 30 µg/mL; inhibition of growth at 30 µg/mL [24]: 6.8%; inhibition of growth at 30 µg/mL [25]: -17.9%; inhibition of growth at 3 µg/mL [26]: 2.49%; inhibition of growth at 30 µg/mL [27]: 0.66%; inhibition of growth at 30 µg/mL [28]: 10.3%
CCOc1ccc2nc(Cl)c(/C=C3\SC(=S)N(CCC(=O)O)C3=O)cc2c1	33	-85	-27.7	21.5	> 30	> 30	> 30	-39.4	125 (≈ 296 µM)	100 (≈ 236 µM)	> 30	> 30	-8.28	> 30	-2.45	-5.78	175 (≈ 414 µM)	7.42	200 (≈ 473 µM)	> 30	MIC [19]: > 30 µg/mL; IC50 [20]: > 30 µg/mL; IC90 [20]: > 30 µg/mL; MIC [21]: 175 µg/mL (≈ 414 µM); inhibition of growth at 10 µg/mL [22]: -40.5%; IC50 [23]: > 30 µg/mL; IC90 [23]: > 30 µg/mL; inhibition of growth at 30 µg/mL [24]: -4.16%; inhibition of growth at 30 µg/mL [25]: 14.8%; inhibition of growth at 3 µg/mL [26]: 5.32%; inhibition of growth at 30 µg/mL [27]: 32.5%; inhibition of growth at 30 µg/mL [28]: 7.19%
O=C(O)CCN1C(=O)/C(=C/c2cc3ccccc3nc2Cl)SC1=S	-18.9	-48	-22.9	-3.3	> 30	> 30	> 30	-20.6	125 (≈ 330 µM)	50 (≈ 132 µM)	> 30	> 30	6.32	> 30	3	-28.2	75 (≈ 198 µM)	-52.5	100 (≈ 264 µM)	> 30	MIC [19]: > 30 µg/mL; IC50 [20]: > 30 µg/mL; IC90 [20]: > 30 µg/mL; MIC [21]: 50 µg/mL (≈ 132 µM); inhibition of growth at 10 µg/mL [22]: -0.29%; IC50 [23]: > 30 µg/mL; IC90 [23]: > 30 µg/mL; inhibition of growth at 30 µg/mL [24]: 6.41%; inhibition of growth at 30 µg/mL [25]: -59%; inhibition of growth at 3 µg/mL [26]: -47.5%; inhibition of growth at 30 µg/mL [27]: 49.1%; inhibition of growth at 30 µg/mL [28]: -6.76%
